Test results published in ChEMBL document CHEMBL2163276, “A peptide nucleic acid-aminosugar conjugate targeting transactivation response element of HIV-1 RNA genome shows a high bioavailability in human cells and strongly inhibits tat-mediated transactivation of HIV-1 transcription” (J Med Chem, 2012).
Values belong to the compound of their own block, whether it stands above or below them. Active and inactive are the calls of the source. The rule behind the calls is not given here.

What was measured:
[1] = system: CCRF-CEM; assay: Cellular uptake in human CEM cells at 1 uM after 12 hrs by confocal microscopic analysis; assay type: ADME, cell-based
How it was run: (§1)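 CEM cells incubated 12 h with FITC-labelled conjugate (0.5 and 1 µM) or with 1 µM FITC-labelled naked PNA. Cells then washed, nuclei DAPI-stained, and imaged by confocal microscopy with FITC read at 488 nm.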

[2] = system: CCRF-CEM; assay: Cellular uptake in human CEM cells at 0.2 uM within 14 hrs by FACS analysis; assay type: ADME, cell-based
How it was run: (§2)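 CEM cells taken in log phase and resuspended at 0.5×10^6 cells/mL in RPMI with 2% FBS, preincubated 30 min at 37 °C. Fluorescein-labelled conjugate added at 50 nM–1 µM and incubated. Cells harvested at 30 min, 3 h and 14 h, washed in PBS and scored for FITC-positive cells by FACScan, with propidium iodide (1 µg/mL) to exclude dead cells.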

[3] = Cellular uptake in human Huh7.5 cells at 1 uM after 10 hrs by DAPI/WGA-Rhodamine-staining based confocal microscopic analysis in presence of chloroquine; assay type: ADME, cell-based; conditions: huh-7, 10 h
How it was run: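 Huh7.5 cells incubated with 1 µM FITC-labelled conjugate, with or without the endosome disruptor chloroquine, for 10 h. Cells then PBS-washed, fixed in 4% paraformaldehyde, stained with WGA-rhodamine (membrane glycoproteins) and DAPI (nuclei), and imaged by confocal microscopy, FITC at 488 nm.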

[4] = system: CCRF-CEM; assay: Cellular uptake in human CEM cells at 0.3 uM within 14 hrs by FACS analysis; assay type: ADME, cell-based; how it was run: as §2
[5] = system: CCRF-CEM; assay: Cellular uptake in human CEM cells up to 14 hrs by FACS analysis at 4 degC; assay type: ADME, cell-based; how it was run: as §2
[6] = system: CCRF-CEM; assay: Cellular uptake in human CEM cells at 0.2 uM within 30 mins by FACS analysis; assay type: ADME, cell-based; conditions: 0.5 h; how it was run: as §2
[7] = system: CCRF-CEM; assay: Cellular uptake in human CEM cells at 50 nM to 1 uM by FACS analysis; assay type: ADME, cell-based; conditions: 0.05 µM, TDE = time-dependent effect; how it was run: as §2
[8] = Cytotoxicity against human CEM cells assessed as cell viability at 0.2 to 1 uM by propidium iodide-staining based flow cytometric analysis; conditions: CCRF-CEM cells, read-out: Activity
How it was run: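 CEM cells exposed to labelled conjugate at 0.2–1 µM under uptake-assay conditions. Viability scored by propidium iodide exclusion during flow cytometry.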

[9] = system: CCRF-CEM; assay: Cellular uptake in human CEM cells at 0.5 uM after 12 hrs by confocal microscopic analysis; assay type: ADME, cell-based; how it was run: as §1
[10] = system: CCRF-CEM; assay: Cellular uptake in human CEM cells up to 14 hrs by FACS analysis at 37 degC; assay type: ADME, cell-based; how it was run: as §2
[11] = system: CCRF-CEM; assay: Cellular uptake in human CEM cells up to 14 hrs by FACS analysis; assay type: ADME, cell-based; how it was run: as §2
[12] = system: Nucleic Acid; assay: Effect on HIV1 transactivation response element RNA-mediated LTR expression transfected in human CEM cells at 0.1 to 2 uM after 24 hrs by luciferase reporter gene assay; assay type: cell-based; conditions: Human immunodeficiency virus 1, CCRF-CEM
How it was run: (§3)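 CEM cells (0.5×10^6/well) transfected with pHIV-1 LTR-Luc (2 µg) and pRL-SV40 (500 ng), with or without pCMV-Tat (2 µg). Conjugates added 2 h later, and cells grown in RPMI/10% FBS at 37 °C. At 24 h, dual-luciferase read-out; firefly normalised to Renilla and expressed as % of untreated cells. Mean ± SEM of two independent experiments.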

[13] = system: Nucleic Acid; assay: Induction of HIV1 transactivation response element RNA cleavage in presence of metal ion; assay type: nucleic-acid assay; conditions: Human immunodeficiency virus 1
[14] = system: CCRF-CEM; assay: Cytotoxicity against human CEM cells assessed as inhibition of [3H]thymidine incorporation at 0.1 and 0.5 mM after 48 hrs by scintillation counting; assay type: cell-based
How it was run: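 CEM cells grown with conjugate (0.1 and 0.5 mM, dissolved in DMSO; final DMSO 5%) plus [methyl-3H]thymidine 5 µCi/mL for 48 h. Nucleic acids lysed with 1% NP-40, TCA-precipitated onto glass-fibre filters and scintillation counted. Results given as % of DMSO control, from three independent experiments.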

[15] = system: Nucleic Acid; assay: Inhibition of HIV1 transactivation response element RNA-mediated LTR expression transfected in human CEM cells coexpressing CMV-Tat at 1 uM after 24 hrs by luciferase reporter gene assay; assay type: cell-based; conditions: Human immunodeficiency virus 1, CCRF-CEM; how it was run: as §3
[16] = system: Nucleic Acid; assay: Inhibition of transactivation response element RNA-mediated transcription in HIV1 pseudovirions infected in human CEM cells assessed as reduction in luciferase activity incubated 48 hrs post-infection measured after 72 hrs by reporter gene assay; assay type: cell-based
How it was run: (§4)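 CEM 12D7 cells (1×10^6 in 1 mL) infected 2 h with VSV-G-pseudotyped NL4-3.Luc.R-E- virions (14 ng p24), washed and cultured. Conjugate added 48 h post-infection. After 76 h, cells lysed and firefly luciferase measured; IC50 calculated. Mean of two independent experiments.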

[17] = system: Nucleic Acid; assay: Induction of HIV1 transactivation response element RNA cleavage; assay type: nucleic-acid assay; conditions: Human immunodeficiency virus 1
[18] = Chemical stability of the compound in aqueous HCl solution after 3 days by HPLC analysis; assay type: physicochemical; conditions: buffer, 72 h
How it was run: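 Conjugate held in 0.1 M aqueous HCl at 37 °C for 3 days. HPLC retention time compared with untreated sample.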

[19] = system: Nucleic Acid; assay: Binding affinity to HIV1 32-P labeled transactivation response element RNA at compound:RNA ratio of 1:1 after 1 hr by gel mobility shift assay; assay type: nucleic-acid assay; conditions: Human immunodeficiency virus 1
How it was run: (§5)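 10 nM 32P-labelled 82-nt TAR RNA run-off transcript (T7) incubated with conjugate in 50 mM Tris-HCl pH 7.8, 60 mM KCl, 5 mM MgCl2, 1 h at room temperature. Molar ratios of conjugate to RNA were 0–5.0. Samples were run on native 8% polyacrylamide gel in TBE, 100 V, 4 h, room temperature, then PhosphorImager read-out.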

[20] = system: Nucleic Acid; assay: Binding affinity to HIV1 32-P labeled transactivation response element RNA assessed as gel mobility shift at compound:RNA ratio of 0.5:1 after 1 hr by gel mobility shift assay; assay type: nucleic-acid assay; conditions: Human immunodeficiency virus 1; how it was run: as §5
[21] = system: Nucleic Acid; assay: Inhibition of transactivation response element RNA-mediated transcription in HIV1 pseudovirions infected in human CEM cells assessed as reduction in luciferase activity at 800 nM incubated 48 hrs post-infection measured after 72 hrs by reporter gene assay; assay type: cell-based; conditions: Human immunodeficiency virus 1, CCRF-CEM; how it was run: as §4
[22] = system: Nucleic Acid; assay: Inhibition of HIV1 transactivation response element RNA-mediated LTR expression transfected in human CEM cells coexpressing CMV-Tat at 0.1 to 2 uM after 24 hrs by luciferase reporter gene assay; assay type: cell-based; conditions: Human immunodeficiency virus 1, CCRF-CEM; how it was run: as §3
[23] = system: CCRF-CEM; assay: Cellular uptake in human CEM cells at 2 uM after overnight incubation; assay type: ADME, cell-based
[24] = system: Nucleic Acid; assay: Inhibition of HIV1 transactivation response element RNA-mediated LTR expression transfected in human CEM cells coexpressing CMV-Tat at 1 and 2 uM after 24 hrs by luciferase reporter gene assay; assay type: cell-based; conditions: Human immunodeficiency virus 1; CCRF-CEM; how it was run: as §3
[25] = Human immunodeficiency virus 1, CCRF-CEM

SMILES: CO[C@H]1O[C@H](CN)[C@@H](OCCCCCC(=O)NCCN(CC(=O)NCCN(CC(=O)NCCN(CC(=O)NCCN(CC(=O)NCCN(CC(=O)NCCN(CC(=O)NCCN(CC(=O)NCCN(CC(=O)NCCN(CC(=O)NCCN(CC(=O)NCCN(CC(=O)NCCN(CC(=O)NCCN(CC(=O)NCCN(CC(=O)NCCN(CC(=O)NCCN(CC(=O)N[C@@H](CCCCNC(=S)Nc2ccc(-c3c4ccc(=O)cc-4oc4cc(O)ccc34)c(C(=O)O)c2)C(N)=O)C(=O)Cn2cc(C)c(=O)[nH]c2=O)C(=O)Cn2ccc(N)nc2=O)C(=O)Cn2cc(C)c(=O)[nH]c2=O)C(=O)Cn2cnc3c(N)ncnc32)C(=O)Cn2cnc3c(=O)[nH]c(N)nc32)C(=O)Cn2cnc3c(N)ncnc32)C(=O)Cn2ccc(N)nc2=O)C(=O)Cn2cc(C)c(=O)[nH]c2=O)C(=O)Cn2ccc(N)nc2=O)C(=O)Cn2cnc3c(=O)[nH]c(N)nc32)C(=O)Cn2cnc3c(=O)[nH]c(N)nc32)C(=O)Cn2cnc3c(N)ncnc32)C(=O)Cn2ccc(N)nc2=O)C(=O)Cn2ccc(N)nc2=O)C(=O)Cn2ccc(N)nc2=O)C(=O)Cn2cc(C)c(=O)[nH]c2=O)[C@H](O)[C@H]1N
Drug uptake [1]: 99%
Drug uptake [2]: 85%
Drug uptake [3]: Active
Drug uptake [4]: 100%
Drug uptake [5]: Active
Drug uptake [6]: 10%
Drug uptake [7]: tde
viability at 1 µM [8]: > 95%
Drug uptake [9]: 90%
Drug uptake [10]: Active
Drug uptake [11]: Dose-dependent effect

SMILES: Cc1cn(CC(=O)N(CCN)CC(=O)NCCN(CC(=O)NCCN(CC(=O)NCCN(CC(=O)NCCN(CC(=O)NCCN(CC(=O)NCCN(CC(=O)NCCN(CC(=O)NCCN(CC(=O)NCCN(CC(=O)NCCN(CC(=O)NCCN(CC(=O)NCCN(CC(=O)NCCN(CC(=O)NCCN(CC(=O)NCCN(CC(=O)N[C@@H](CCCCNC(=S)Nc2ccc(-c3c4ccc(=O)cc-4oc4cc(O)ccc34)c(C(=O)O)c2)C(N)=O)C(=O)Cn2cc(C)c(=O)[nH]c2=O)C(=O)Cn2ccc(N)nc2=O)C(=O)Cn2cc(C)c(=O)[nH]c2=O)C(=O)Cn2cnc3c(N)ncnc32)C(=O)Cn2cnc3c(=O)[nH]c(N)nc32)C(=O)Cn2cnc3c(N)ncnc32)C(=O)Cn2ccc(N)nc2=O)C(=O)Cn2cc(C)c(=O)[nH]c2=O)C(=O)Cn2ccc(N)nc2=O)C(=O)Cn2cnc3c(=O)[nH]c(N)nc32)C(=O)Cn2cnc3c(=O)[nH]c(N)nc32)C(=O)Cn2cnc3c(N)ncnc32)C(=O)Cn2ccc(N)nc2=O)C(=O)Cn2ccc(N)nc2=O)C(=O)Cn2ccc(N)nc2=O)c(=O)[nH]c1=O
Drug uptake [1]: Not Active

SMILES: Cc1cn(CC(=O)N(CCNC(=O)CN(CCNC(=O)CN(CCNC(=O)CN(CCNC(=O)CN(CCNC(=O)CN(CCNC(=O)CN(CCNC(=O)CN(CCNC(=O)CN(CCNC(=O)CN(CCNC(=O)CN(CCNC(=O)CN(CCNC(=O)CN(CCNC(=O)CN(CCNC(=O)CN(CCNC(=O)CN(CCN)C(=O)Cn2cc(C)c(=O)[nH]c2=O)C(=O)Cn2ccc(N)nc2=O)C(=O)Cn2ccc(N)nc2=O)C(=O)Cn2ccc(N)nc2=O)C(=O)Cn2cnc3c(N)ncnc32)C(=O)Cn2cnc3c(=O)[nH]c(N)nc32)C(=O)Cn2cnc3c(=O)[nH]c(N)nc32)C(=O)Cn2ccc(N)nc2=O)C(=O)Cn2cc(C)c(=O)[nH]c2=O)C(=O)Cn2ccc(N)nc2=O)C(=O)Cn2cnc3c(N)ncnc32)C(=O)Cn2cnc3c(=O)[nH]c(N)nc32)C(=O)Cn2cnc3c(N)ncnc32)C(=O)Cn2cc(C)c(=O)[nH]c2=O)C(=O)Cn2ccc(N)nc2=O)CC(N)=O)c(=O)[nH]c1=O
inhibition [24]: inactive

Second part, led by results:

Activity [13]: inactive
IC50 [16, 25]: 800 nM
Activity [17]: inactive
Stability [18]: Stable
Activity [19]: Active
Activity [20]: 50%
SMILES: CO[C@H]1O[C@H](CN)[C@@H](OCCCCCC(=O)NCCN(CC(=O)NCCN(CC(=O)NCCN(CC(=O)NCCN(CC(=O)NCCN(CC(=O)NCCN(CC(=O)NCCN(CC(=O)NCCN(CC(=O)NCCN(CC(=O)NCCN(CC(=O)NCCN(CC(=O)NCCN(CC(=O)NCCN(CC(=O)NCCN(CC(=O)NCCN(CC(=O)NCCN(CC(N)=O)C(=O)Cn2cc(C)c(=O)[nH]c2=O)C(=O)Cn2ccc(N)nc2=O)C(=O)Cn2cc(C)c(=O)[nH]c2=O)C(=O)Cn2cnc3c(N)ncnc32)C(=O)Cn2cnc3c(=O)[nH]c(N)nc32)C(=O)Cn2cnc3c(N)ncnc32)C(=O)Cn2ccc(N)nc2=O)C(=O)Cn2cc(C)c(=O)[nH]c2=O)C(=O)Cn2ccc(N)nc2=O)C(=O)Cn2cnc3c(=O)[nH]c(N)nc32)C(=O)Cn2cnc3c(=O)[nH]c(N)nc32)C(=O)Cn2cnc3c(N)ncnc32)C(=O)Cn2ccc(N)nc2=O)C(=O)Cn2ccc(N)nc2=O)C(=O)Cn2ccc(N)nc2=O)C(=O)Cn2cc(C)c(=O)[nH]c2=O)[C@H](O)[C@H]1N
Activity [12]: inactive
Activity [14]: Non-toxic
inhibition [15]: 75%
inhibition [16, 25]: Dose-dependent effect
inhibition [21]: 50%
inhibition [22]: Active

Drug uptake [23]: 30%
SMILES: Cc1cn(CC(=O)N(CCNC(=O)CN(CCNC(=O)CN(CCNC(=O)CN(CCNC(=O)CN(CCNC(=O)CN(CCNC(=O)CN(CCNC(=O)CN(CCNC(=O)CN(CCNC(=O)CN(CCNC(=O)CN(CCNC(=O)CN(CCNC(=O)CN(CCNC(=O)CN(CCNC(=O)CN(CCNC(=O)CN(CCNC(=O)CCC(=O)NCCCCCCO[C@@H]2[C@@H](O)[C@H](N)C[C@H](N)[C@H]2O[C@H]2O[C@H](CN)[C@@H](O)[C@H](O)[C@H]2N)C(=O)Cn2cc(C)c(=O)[nH]c2=O)C(=O)Cn2ccc(N)nc2=O)C(=O)Cn2ccc(N)nc2=O)C(=O)Cn2ccc(N)nc2=O)C(=O)Cn2cnc3c(N)ncnc32)C(=O)Cn2cnc3c(=O)[nH]c(N)nc32)C(=O)Cn2cnc3c(=O)[nH]c(N)nc32)C(=O)Cn2ccc(N)nc2=O)C(=O)Cn2cc(C)c(=O)[nH]c2=O)C(=O)Cn2ccc(N)nc2=O)C(=O)Cn2cnc3c(N)ncnc32)C(=O)Cn2cnc3c(=O)[nH]c(N)nc32)C(=O)Cn2cnc3c(N)ncnc32)C(=O)Cn2cc(C)c(=O)[nH]c2=O)C(=O)Cn2ccc(N)nc2=O)CC(N)=O)c(=O)[nH]c1=O
